This is a sample that favours compounds with a hit; in the whole collection about 1.5% have one here.
CHT block – human CHT choline transport inhibition; CHT-expressing cells, membrane potential dye, choline response; stronger effect = lower value; Q9GZV3; B-score at 10 µM; 310,000 tested, 0.86% active;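 active = B-score over 3 SD under the library average, and starting fluorescence ratio not unusually high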;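 also: choline stimulus applied at its EC90 after an EC20 pre-addition; B-score computed on integrated fluorescence ratio after choline addition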
Target sequence (Q9GZV3 whole entry, looked up): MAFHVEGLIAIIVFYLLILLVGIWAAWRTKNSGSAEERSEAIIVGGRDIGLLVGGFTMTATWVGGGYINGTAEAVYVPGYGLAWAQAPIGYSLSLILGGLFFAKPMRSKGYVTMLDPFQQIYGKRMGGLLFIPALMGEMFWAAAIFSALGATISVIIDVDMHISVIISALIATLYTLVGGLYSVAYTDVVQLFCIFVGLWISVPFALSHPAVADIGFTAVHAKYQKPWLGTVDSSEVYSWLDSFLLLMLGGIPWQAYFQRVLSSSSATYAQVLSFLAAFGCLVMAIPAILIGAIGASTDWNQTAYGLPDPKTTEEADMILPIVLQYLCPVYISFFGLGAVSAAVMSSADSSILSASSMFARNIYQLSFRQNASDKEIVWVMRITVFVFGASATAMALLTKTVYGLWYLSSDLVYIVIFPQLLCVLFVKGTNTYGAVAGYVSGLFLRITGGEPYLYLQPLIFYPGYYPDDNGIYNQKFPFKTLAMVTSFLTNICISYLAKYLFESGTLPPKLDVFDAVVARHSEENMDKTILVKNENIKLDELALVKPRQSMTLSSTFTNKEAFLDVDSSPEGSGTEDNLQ
T cell HTS – modulates CD8 T cell binding to vesicles | 2C CD8+ T cell-vesicle binding, flow cytometry; stronger effect = lower value | response (vesicle binding), % at 7 µM | 330,000 tested, 0.068% active | AID 2052;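 active = response, share of CD8 T cells binding vesicles, and their 90th percentile fluorescence all below set limits, cut at about 80% in these data, passing the limit was not always enough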;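 also: values below 100% mean blocked vesicle binding to the CD8+ T cells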
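Benchmarks: naked versus QL9-loaded vesicles / Assay system: purified 2C TCR transgenic mouse naive CD8+ T cells / Technique: high-throughput flow cytometry with anti-B7-1 and anti-CD8 staining / Timing: Cell–vesicle co-incubation 1.5 h at 37 °C, staining 20 min on ice / Read-out: percent CD8+ FL2 mean versus row control / Probe or stimulus: QL9-loaded Drosophila micro-vesicles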
VLA-4 inh – inhibition in a human VLA-4 binding assay. P13612. VLA-4 expressing cells, ligand binding flow cytometry. inhibition, % (about 7 µM as worked out from the volumes in the protocol). 330,000 tested, 0.2% active. AID 2557; in the data active = inhibition above about 50%
CHT PAM – human CHT allosteric activation; CHT-expressing cells, membrane potential dye, choline EC20; stronger effect = higher value; LV-AA mutant CHT in HEK293 cells; B-score at 10 µM; 310,000 tested, 0.49% active;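 active = initial fluorescence not abnormally high and integrated response B-score, plate-corrected, over 3 SD above library mean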
CHT inh conf – human CHT inhibition, confirmatory screen; CHT activity remaining % of control (stronger effect = lower value), % at 10 µM; shares compounds with CHT block; CHT-expressing cells, choline membrane potential dye; LV-to-AA substituted CHT, HEK293 cells; 2,400 tested, 70% active;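 active = choline transporter activity left, mean of duplicates at 10 µM, below buffer-only control mean minus 3 SD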;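 also: depolarization triggered by choline at its EC90 following an EC20 pre-addition; 0% = hemicholinium-3 full block and 100% = buffer-only control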
HEK293 MPD ctr – counter-screen for CHT inhibitors: effect in parental HEK293 cells; shares compounds with CHT block; membrane potential dye, choline response; active = decrease or increase beyond buffer ±3SD; membrane potential ratio readout (active if shifted either direction beyond buffer ±3SD; no single direction) at 10 µM; 2,400 tested, 4% active;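 also: parental cells lack the transporter so any hit is non-specific; ratio is peak minus trough fluorescence over baseline after EC90 choline challenge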
Active calls of the source: *; i = inactive; · = no result given.

SMILES	CHT block	T cell HTS	VLA-4 inh	CHT PAM	CHT inh conf	HEK293 MPD ctr
Cc1ccc(C(C)NC(=S)NCc2ccc(F)cc2)cc1C (centres undefined)	-5.15*	0.0	-5.8	i	71.4%*	i
CCC(=O)N1CCc2cc(Br)cc(S(=O)(=O)NCCCN(C)Cc3ccccc3)c21	i	257.9	-6.6	i	·	·
COc1cc(NS(=O)(=O)c2ccc(NC(=O)c3ccc(Cl)cc3Cl)cc2)ncn1	-9.3*	311.5	4.6	i	26.9%*	i
Cc1nn(-c2ccccc2)c2[nH]c(=O)cc(C(F)(F)F)c12	-5.18*	281.0	3.5	i	36.6%*	i
O=C(N/N=C/c1cc([N+](=O)[O-])ccc1Cl)c1cc(-c2ccccc2)nc2ccccc12	i	232.7	-6.9	i	·	·
C=CCn1c(SC2CCOC2=O)nc2scc(C3CC3)c2c1=O (centres undefined)	-5.71*	482.4	4.9	i	47.2%*	i
NC(=O)c1ccc(C2SCC(=O)N2Cc2ccccc2)cc1 (centres undefined)	-6.34*	444.1	9.6	i	i	i
c1cc(Nc2ncnc3sccc23)cc(-c2nnc3n2CCCCC3)c1	-6.01*	402.5	-11.1	i	56.5%*	i
CCc1ccc(N(C(=O)c2csnn2)C(C(=O)NC(C)(C)CC)c2cccnc2)cc1 (centres undefined)	-5.1*	363.3	15.2	i	i	i
CCCN1CCN(C(=S)Nc2ccc3nc(N4CCN(CC)CC4)cc(C)c3c2)CC1	-9.17*	161.0	9.6	i	22.2%*	i
COc1cc(C)nc(N2CCCC(C(=O)Nc3cccc(Cl)c3Cl)C2)n1 (centres undefined)	i	173.5	-1.7	i	·	·
Cc1ccc(C)c(S(=O)(=O)N2CCN(C(=O)c3ccnn3C)CC2)c1	i	222.6	8.0	i	·	·
CCCN1CCC(=O)N([C@H](COc2ccccc2)Cc2ccccc2)CC1	i	641.3	2.5	i	·	·
N#CCc1ccc(NC(=O)CSc2nnc(C3CC3)n2C2CC2)cc1	·	148.1	-3.1	·	·	·
Cc1ccc2ncc(S(=O)(=O)c3ccccc3)c(N3CCCCC3C)c2c1 (centres undefined)	-6.22*	795.3	36.6	i	i	i
CSCC[C@@H](C(=O)NCCCCCCCCCCC(=O)N1CCN(C(=O)OC(C)(C)C)CC1)n1cc(CCO)nn1	-6.37*	339.7	9.0	i	40.0%*	i
Cc1ccc(C(=O)NCC(=O)OCCCOC(=O)CNC(=O)c2ccc(C)cc2)cc1	i	306.1	4.4	i	·	·
CC(C)C(=O)C1=Cc2cc([N+](=O)[O-])ccc2OC1N1CCOCC1 (centres undefined)	i	68.9	-1.8	i	·	·
Cc1cc(C)nc(SCc2cc(=O)c(OC(=O)c3ccc(S(=O)(=O)N4CCCC4)cc3)co2)n1	-7.24*	302.0	5.5	i	51.2%*	i
C[n+]1c2n(c3ccccc31)N=C(c1ccc(Br)cc1)CS2	i	588.7	7.9	i	·	·
O=C(NC1CCCc2ccccc21)c1ccc(Br)cc1 (centres undefined)	i	256.4	14.5	i	·	·
Cc1ccc[n+](CC(=O)c2ccc(Cl)cc2)c1	-11.2*	256.8	-8.0	i	5.6%*	i
N#Cc1ccccc1COC(=O)c1cccnc1N	-5.67*	154.8	10.3	i	64.9%*	i
CC(=O)N1CCC(C(=O)OCc2ccccc2F)(c2ccccc2)CC1	i	171.1	9.9	i	·	·
CCOC(=O)c1c(NC(=O)COC)sc(C(C)=O)c1C	i	100.0	5.3	i	·	·
Cc1nc(C)c(C(=O)Nc2ccc(Oc3ccccc3)cc2)o1	i	287.1	-2.9	i	·	·
N#C/C(=C\c1c(N2CCCCCC2)nc2ccccn2c1=O)C(=O)NC1CCS(=O)(=O)C1 (centres undefined)	i	179.5	8.5	i	·	·
CCN1CCCC1CNC(=O)c1ccc2c(c1)N(Cc1ccccc1F)C(=O)c1ccccc1S2(=O)=O (centres undefined)	-5.31*	636.0	-7.3	i	54.5%*	i
O=C(NCCN1CCOCC1)c1ccc2c(c1)N(Cc1ccccc1F)C(=O)c1ccccc1S2(=O)=O	i	744.0	-28.2	i	·	·
CCC(C)(C)NC(=O)C(c1ccccn1)N(C(=O)c1csnn1)c1ccc(C)cc1 (centres undefined)	-5.16*	392.7	11.2	i	i	i

Source: PubChem BioAssay
